Screens as filed in PubChem.
Sampled rows, rich in hits. Any-hit rate of the full collection: about 2.6%.
SENP7 inh – inhibitors of human SENP7 protease; Q9BQF6; recombinant SENP7, Z-RLRGG-aminoluciferin luminescence, 40 min; inhibition, % at 5 µM; 330,000 compounds, 1.5% hits; AID 434973;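 active = inhibition above about 50% at the single test dose, limit read from the data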;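 note: plate controls were DMSO with enzyme for no effect and no enzyme buffer wells for full effect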
SENP8 block-1 – inhibitors of human SENP8 protease. inhibition, % at 20 µM. recombinant SENP8, Nedd8 substrate fluorescence. AID 602440. 360,000 compounds, 0.64% hits. Q96LD8; in the data active = inhibition mostly above about 40%, no sharp cut-off; inactive = mostly below about 27%
Platelet DG rel – platelet dense granule release activity; human platelet-rich plasma, SFLLRN dense granule ATP release, luminescence; inhibition, %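 (compounds screened at 7.5 µM in platelet-rich plasma)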; 300,000 compounds, 0.22% hits; AID 1663;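 active = mean replicate score, as percent of positive control, at or above 50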
SENP6 block – inhibitors of human SENP6 protease | Recombinant SENP6 catalytic domain, aminoluciferin luminescence | 330,000 compounds, 1.8% hits | inhibition, % at 10 µM;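 active = inhibition above about 50% at the single tested dose, limit read from the data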;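 note: plate controls were DMSO wells with enzyme for no effect and DMSO wells lacking enzyme for full effect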
Target sequence (Q9GZR1 628-1112 limits assumed): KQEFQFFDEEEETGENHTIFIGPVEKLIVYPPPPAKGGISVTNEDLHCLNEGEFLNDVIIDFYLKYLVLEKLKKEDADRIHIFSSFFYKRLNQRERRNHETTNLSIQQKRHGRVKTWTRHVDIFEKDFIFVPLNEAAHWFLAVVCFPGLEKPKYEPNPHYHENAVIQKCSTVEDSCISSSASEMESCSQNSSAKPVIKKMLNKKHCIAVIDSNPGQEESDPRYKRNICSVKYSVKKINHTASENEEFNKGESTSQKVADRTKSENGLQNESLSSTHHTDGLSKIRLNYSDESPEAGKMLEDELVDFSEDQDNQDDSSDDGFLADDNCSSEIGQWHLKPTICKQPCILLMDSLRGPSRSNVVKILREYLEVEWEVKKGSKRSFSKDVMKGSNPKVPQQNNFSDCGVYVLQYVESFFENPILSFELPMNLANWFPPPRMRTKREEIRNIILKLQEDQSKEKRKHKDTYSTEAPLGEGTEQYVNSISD
SENP8 block-2 – inhibitors of human SENP8 protease | Q96LD8 | AID 2540 | purified SENP8, Z-RLRGG-aminoluciferin cleavage, luminescence | 330,000 compounds, 1.2% hits | inhibition, % at 10 µM; in the data active = inhibition above about 50%
SENP1 FRET inh – SENP1 (human) catalytic domain inhibition; Q9P0U3; recombinant SENP1 catalytic domain, CyPet-SUMO1-YPet FRET cleavage; inhibition, % at 10 µM; 360,000 compounds, 0.21% hits; AID 624204;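 active = inhibition at least 30% at 10 µM, raw YFP signal under a set limit, fluorescence ratio 0.5 to 1.5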;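 note: 0% = enzyme with DMSO and 100% = no enzyme wells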
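Compound: 10 µM single point, 0.5% DMSO; Test system: hSENP1 catalytic domain, recombinant; Timing: 50 min reaction at room temperature; Technique: FRET, CFP and YFP emission; Control set: no-enzyme wells low, DMSO-plus-enzyme wells high control.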
SENP8 conf – confirmation of human SENP8 protease inhibitors; shares compounds with SENP7 inh; Recombinant SENP8, Z-RLRGG-aminoluciferin luminescence, 60 min; 6,200 compounds, 40% hits; inhibition, % at 12.5 µM;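 active = mean inhibition across replicates above about 50%, limit read from the data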
SENP6 confirm – confirmation of human SENP6 protease inhibitors; inhibition, % at 12.5 µM; 6,200 compounds, 58% hits; recombinant SENP6, Z-RLRGG-aminoluciferin luminescence; shares compounds with SENP7 inh
SENP7 confirm – human SENP7 inhibition, confirmed. shares compounds with SENP7 inh. recombinant SENP7, Z-RLRGG-aminoluciferin luminescence, 40 min. inhibition, % at 12.5 µM. 6,200 compounds, 69% hits. AID 488917
Casp3 select – selectivity test for SENP inhibitors: human caspase-3 inhibition; 6,200 compounds, 60% hits; purified caspase-3, Z-DEVD-aminoluciferin luminescence, 60 min; AID 488918; inhibition, % at 12.5 µM; shares compounds with SENP7 inh;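 active = mean inhibition above about 50%, limit read from the data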;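 note: plate controls were enzyme with DMSO for no effect and wells without caspase-3 for full effect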
Luc interf – interferes with luciferase luminescence in SENP counter-screen. AID 488919. 6,200 compounds, 39% hits. inhibition, % at 12.5 µM. Pre-incubated SENP8/Z-RLRGG-aminoluciferin, luciferase luminescence interference. shares compounds with SENP7 inh;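 active = mean inhibition above about 50% when retested at one dose, limit read from the data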;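 note: plate controls were DMSO wells with completed reaction for no effect and substrate without enzyme for full effect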
The depositor's hits bear a star; · = no result shown.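 Rule for the calls, unless noted: active = mean inhibition above about 50% in the one-dose retest (limit read from the data); inactive = the rest.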

SMILES	SENP7 inh	SENP8 block-1	Platelet DG rel	SENP6 block	SENP8 block-2	SENP1 FRET inh	SENP8 conf	SENP6 confirm	SENP7 confirm	Casp3 select	Luc interf
CC(C)(C)CNc1cc(N2CCCC2)ccc1[N+](=O)[O-]	-1.4	26.2	-5.3	1.2	-4.5	2.8	·	·	·	·	·
O=C(Nc1ccccc1C(=O)Nc1ccc(Br)cn1)c1ccccc1Cl	0.1	-11.1	·	-6.9	-4.9	0.1	·	·	·	·	·
c1coc(C2=NC(c3ccco3)C(c3ccco3)N2)c1 (centres undefined)	·	-421.4	·	·	·	-1.2	·	·	·	·	·
CCOc1ccccc1NC1=C(Cl)C(=O)N(c2ccc(OC)cc2)C1=O	-1.7	33.1	-1.3	-11.3	2.7	2.7	·	·	·	·	·
Brc1c(-c2ccccc2)nc2n1Cc1ccccc1-2	47.2	18.0	-0.1	74.9*	51.0*	-0.2	6.5	65.3*	72.1*	42.3	15.9
Cc1ccc(NC(=S)Nc2cccc3cnccc23)cc1C	15.3	-211.8	2.7	64.7*	54.4*	-9.4	11.8	20.2	8.5	-0.5	-1.4
CCc1ccc(NC(=O)Nc2cccs2)cc1	46.8	9.3	22.7	78.1*	57.2*	8.0	1.5	55.8*	89.1*	52.8*	7.6
O=C(CN1CCN(S(=O)(=O)c2ccccc2)CC1)NCCc1ccccc1	1.2	6.4	-4.2	-3.8	-4.8	1.4	·	·	·	·	·
CCN1C(=O)/C(=C/N2CCc3ccccc32)SC1=S	55.9*	18.3	-0.9	16.6	3.2	-22.8	10.8	14.2	14.2	17.4	4.2
Cc1ccc(/C=C/C2=NN(C)C(=O)CC2)cc1	85.6*	18.6	21.3	2.8	76.1*	0.7	75.3*	81.1*	97.6*	92.6*	61.6*
Cc1nc2ccsc2c(=O)n1-c1cccc(Cl)c1	0.8	12.8	3.2	-0.1	10.0	0.5	·	·	·	·	·
CC1=NN(C(N)=S)C(=O)C1N=Nc1ccccc1C (centres undefined)	47.7	34.7	0.0	-2.3	75.0*	3.0	31.0	41.2	58.1*	70.1*	23.0
C/C(CC(=O)Nc1ccccn1)=N\NC(=O)C(=O)Nc1cccc(C)c1	0.5	7.3	0.5	8.1	-4.9	-4.6	·	·	·	·	·
Cc1cc(C)n2[nH]c(=O)c(N=Nc3ccccc3)c2n1	-7.1	29.2	5.2	-26.4	-10.1	1.5	·	·	·	·	·
O=C(NC(=O)c1ccccc1)Nc1ccc(Cl)cn1	72.3*	-2.0	-1.5	26.5	-0.1	1.5	-1.8	3.7	15.4	36.1	1.1
Cc1ccc(C(=O)Nc2ccc(OCc3ccccc3)cc2)cc1[N+](=O)[O-]	-8.7	16.8	9.6	-7.7	-5.9	2.2	·	·	·	·	·
Fc1ccc(-c2cc3nc4c(c(N5CCOCC5)n3n2)CCCC4)cc1	-1.0	-196.0	5.8	-3.1	0.1	0.0	·	·	·	·	·
O=C(N/N=C/c1ccccc1)c1[nH]ncc1Br	94.9*	6.0	40.1	91.4*	86.0*	0.2	88.9*	88.0*	98.2*	94.8*	39.6
CC(C)(C)c1ccc(C(=O)C2CCCN(C(=O)c3ccccn3)C2)cc1 (centres undefined)	101.6*	4.8	-10.0	5.3	2.2	0.9	-8.7	-6.9	-9.6	0.0	4.4
O=C(O)/C=C/C(=O)Nc1ccc2c(c1)C(=O)c1ccccc1C2=O	52.8*	17.0	1.9	77.8*	47.0	14.6	73.4*	67.4*	84.6*	24.6	79.4*
COc1cccc(/C=N/Nc2nccnc2Cl)c1O	100.4*	-11.6	84.2*	97.1*	96.3*	1.5	98.3*	99.3*	102.3*	98.0*	87.8*
